From ChEMBL document CHEMBL4177576, “Linker structure-activity relationships in fluorodeoxyglucose chlorambucil conjugates for tumor-targeted chemotherapy” (Bioorg Med Chem, 2017)
Active and inactive are the calls of the source. The calls are words filed in the database; no cut-off is given here.

tested on: Fibroblast; assay: Cytotoxicity against human fibroblasts assessed as inhibition of cell growth incubated for 48 hrs by resazurin reduction test; type: cell-based; conditions: not given
Procedure, shortened: (§1)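 Monolayers grown in MEM with 10% fetal calf serum, pyruvate, vitamins, non-essential amino acids and gentamicin at 37 °C, 5% CO2. Cells were seeded at 5×10^3/well and left 16 h to adhere. Compounds were added from DMSO stocks (final 0.5% DMSO) for 48 h continuous exposure, in triplicate. Resazurin 25 μg/mL was then added for 1 h and fluorescence read at 530/590 nm. IC50 was taken from concentration–cell number curves as % of control after blank subtraction.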

Compared with `CC(=O)OC[C@H]1O[C@@H](OC(=O)NCC(=O)Nc2ccc(OC(=O)CCCc3ccc(N(CCCl)CCCl)cc3)cc2)[C@H](F)[C@@H](OC(C)=O)[C@@H]1OC(C)=O`, `CC(=O)OC[C@H]1O[C@@H](OC(=O)Nc2ccc(OC(=O)CCCc3ccc(N(CCCl)CCCl)cc3)cc2)[C@H](F)[C@@H](OC(C)=O)[C@@H]1OC(C)=O` is higher in IC50: 32 µM for the first, > 50 µM for the second. The first is the more potent here.

Compared with `CC(=O)OC[C@H]1O[C@@H](Oc2ccc(NC(=O)c3ccc(NC(=O)CCCc4ccc(N(CCCl)CCCl)cc4)cc3)cc2)[C@H](F)[C@@H](OC(C)=O)[C@@H]1OC(C)=O`, `CC(=O)OC[C@H]1O[C@@H](Oc2ccc(NC(=O)CC(=O)NCCCc3ccc(N(CCCl)CCCl)cc3)cc2)[C@H](F)[C@@H](OC(C)=O)[C@@H]1OC(C)=O` is higher in IC50: 3 µM for the first, > 50 µM for the second.

Going from `CC(=O)OC[C@H]1O[C@@H](NC(=O)c2ccc(OC(=O)CCCc3ccc(N(CCCl)CCCl)cc3)cc2)[C@H](F)[C@@H](OC(C)=O)[C@@H]1OC(C)=O` to `CC(=O)OC[C@H]1O[C@@H](NC(=O)CC(=O)NCCCc2ccc(N(CCCl)CCCl)cc2)[C@H](F)[C@@H](OC(C)=O)[C@@H]1OC(C)=O`, the IC50 falls from > 50 µM to 13 µM.

tested on: PC-3; assay: Cytotoxicity against human PC3 assessed as inhibition of cell growth incubated for 48 hrs by resazurin reduction test; type: functional, cell-based; conditions: PC-3, 48 h; procedure, shortened: as §1

First: O=C(O)CCCc1ccc(N(CCCl)CCCl)cc1 [CHLORAMBUCIL]
Second: CC(=O)OC[C@H]1O[C@@H](NC(=O)CC(=O)NCCCc2ccc(N(CCCl)CCCl)cc2)[C@H](F)[C@@H](OC(C)=O)[C@@H]1OC(C)=O
The IC50 of the first is higher: > 100 µM for the first, 5 µM for the second.

`CC(=O)OC[C@H]1O[C@@H](OC(=O)NCC(=O)Nc2ccc(OC(=O)CCCc3ccc(N(CCCl)CCCl)cc3)cc2)[C@H](F)[C@@H](OC(C)=O)[C@@H]1OC(C)=O` and `CC(=O)OC[C@H]1O[C@@H](OC(=O)Nc2ccc(OC(=O)CCCc3ccc(N(CCCl)CCCl)cc3)cc2)[C@H](F)[C@@H](OC(C)=O)[C@@H]1OC(C)=O` cannot be ordered by IC50: > 50 µM for the first, > 50 µM for the second.

First: CC(=O)OC[C@H]1O[C@@H](Oc2ccc(NC(=O)c3ccc(NC(=O)CCCc4ccc(N(CCCl)CCCl)cc4)cc3)cc2)[C@H](F)[C@@H](OC(C)=O)[C@@H]1OC(C)=O
Second: CC(=O)OC[C@H]1O[C@@H](Oc2ccc(NC(=O)CC(=O)NCCCc3ccc(N(CCCl)CCCl)cc3)cc2)[C@H](F)[C@@H](OC(C)=O)[C@@H]1OC(C)=O
The IC50 of the first is 3.8-fold lower: 2.1 µM for the first, 8 µM for the second. The first is the more potent here.

With `CC(=O)OC[C@H]1O[C@@H](NC(=O)c2ccc(OC(=O)CCCc3ccc(N(CCCl)CCCl)cc3)cc2)[C@H](F)[C@@H](OC(C)=O)[C@@H]1OC(C)=O` the IC50 was > 50 µM.

tested on: MCF7; assay: Cytotoxicity against human MCF7 assessed as inhibition of cell growth incubated for 48 hrs by resazurin reduction test; type: functional, cell-based; conditions: MCF7, 48 h; procedure, shortened: as §1

Compared with `CC(=O)OC[C@H]1O[C@@H](OC(=O)NCC(=O)Nc2ccc(OC(=O)CCCc3ccc(N(CCCl)CCCl)cc3)cc2)[C@H](F)[C@@H](OC(C)=O)[C@@H]1OC(C)=O`, `CC(=O)OC[C@H]1O[C@@H](OC(=O)Nc2ccc(OC(=O)CCCc3ccc(N(CCCl)CCCl)cc3)cc2)[C@H](F)[C@@H](OC(C)=O)[C@@H]1OC(C)=O` is higher in IC50: 39.5 µM for the first, > 50 µM for the second.

Compared with `CC(=O)OC[C@H]1O[C@@H](Oc2ccc(NC(=O)c3ccc(NC(=O)CCCc4ccc(N(CCCl)CCCl)cc4)cc3)cc2)[C@H](F)[C@@H](OC(C)=O)[C@@H]1OC(C)=O`, `CC(=O)OC[C@H]1O[C@@H](Oc2ccc(NC(=O)CC(=O)NCCCc3ccc(N(CCCl)CCCl)cc3)cc2)[C@H](F)[C@@H](OC(C)=O)[C@@H]1OC(C)=O` is 4.1-fold higher in IC50: 3.4 µM for the first, 14 µM for the second.

First: CC(=O)OC[C@H]1O[C@@H](NC(=O)c2ccc(OC(=O)CCCc3ccc(N(CCCl)CCCl)cc3)cc2)[C@H](F)[C@@H](OC(C)=O)[C@@H]1OC(C)=O
Second: CC(=O)OC[C@H]1O[C@@H](NC(=O)CC(=O)NCCCc2ccc(N(CCCl)CCCl)cc2)[C@H](F)[C@@H](OC(C)=O)[C@@H]1OC(C)=O
The IC50 of the first is higher: > 50 µM for the first, 9 µM for the second. The second is the more potent here.

tested on: A549; assay: Cytotoxicity against human A549 assessed as inhibition of cell growth incubated for 48 hrs by resazurin reduction test; type: functional, cell-based; conditions: A549, 48 h; procedure, shortened: as §1

First: CC(=O)OC[C@H]1O[C@@H](OC(=O)NCC(=O)Nc2ccc(OC(=O)CCCc3ccc(N(CCCl)CCCl)cc3)cc2)[C@H](F)[C@@H](OC(C)=O)[C@@H]1OC(C)=O
Second: CC(=O)OC[C@H]1O[C@@H](OC(=O)Nc2ccc(OC(=O)CCCc3ccc(N(CCCl)CCCl)cc3)cc2)[C@H](F)[C@@H](OC(C)=O)[C@@H]1OC(C)=O
The IC50 of the first is 1.8-fold higher: 39 µM for the first, 22 µM for the second. The second is the more potent here.

Compared with `CC(=O)OC[C@H]1O[C@@H](Oc2ccc(NC(=O)c3ccc(NC(=O)CCCc4ccc(N(CCCl)CCCl)cc4)cc3)cc2)[C@H](F)[C@@H](OC(C)=O)[C@@H]1OC(C)=O`, `CC(=O)OC[C@H]1O[C@@H](Oc2ccc(NC(=O)CC(=O)NCCCc3ccc(N(CCCl)CCCl)cc3)cc2)[C@H](F)[C@@H](OC(C)=O)[C@@H]1OC(C)=O` is higher in IC50: 6 µM for the first, > 50 µM for the second. The first is the more potent here.

First: CC(=O)OC[C@H]1O[C@@H](NC(=O)c2ccc(OC(=O)CCCc3ccc(N(CCCl)CCCl)cc3)cc2)[C@H](F)[C@@H](OC(C)=O)[C@@H]1OC(C)=O
Second: CC(=O)OC[C@H]1O[C@@H](NC(=O)CC(=O)NCCCc2ccc(N(CCCl)CCCl)cc2)[C@H](F)[C@@H](OC(C)=O)[C@@H]1OC(C)=O
The IC50 of the first is 2.4-fold higher: 19 µM for the first, 8 µM for the second. The second is the more potent here.

tested on: M4Beu cell line; assay: Cytotoxicity against human M4Beu assessed as inhibition of cell growth incubated for 48 hrs by resazurin reduction test; type: functional, cell-based; conditions: not given; procedure, shortened: as §1

Going from `CC(=O)OC[C@H]1O[C@@H](OC(=O)NCC(=O)Nc2ccc(OC(=O)CCCc3ccc(N(CCCl)CCCl)cc3)cc2)[C@H](F)[C@@H](OC(C)=O)[C@@H]1OC(C)=O` to `CC(=O)OC[C@H]1O[C@@H](OC(=O)Nc2ccc(OC(=O)CCCc3ccc(N(CCCl)CCCl)cc3)cc2)[C@H](F)[C@@H](OC(C)=O)[C@@H]1OC(C)=O`, the IC50 rises from 30 µM to > 50 µM.

Compared with `CC(=O)OC[C@H]1O[C@@H](Oc2ccc(NC(=O)c3ccc(NC(=O)CCCc4ccc(N(CCCl)CCCl)cc4)cc3)cc2)[C@H](F)[C@@H](OC(C)=O)[C@@H]1OC(C)=O`, `CC(=O)OC[C@H]1O[C@@H](Oc2ccc(NC(=O)CC(=O)NCCCc3ccc(N(CCCl)CCCl)cc3)cc2)[C@H](F)[C@@H](OC(C)=O)[C@@H]1OC(C)=O` is 4.6-fold higher in IC50: 3 µM for the first, 13.8 µM for the second.

Compared with `CC(=O)OC[C@H]1O[C@@H](NC(=O)c2ccc(OC(=O)CCCc3ccc(N(CCCl)CCCl)cc3)cc2)[C@H](F)[C@@H](OC(C)=O)[C@@H]1OC(C)=O`, `CC(=O)OC[C@H]1O[C@@H](NC(=O)CC(=O)NCCCc2ccc(N(CCCl)CCCl)cc2)[C@H](F)[C@@H](OC(C)=O)[C@@H]1OC(C)=O` is lower in IC50: > 50 µM for the first, 12 µM for the second. The second is the more potent here.

tested on: PA-1; assay: Cytotoxicity against human PA1 assessed as inhibition of cell growth incubated for 48 hrs by resazurin reduction test; type: functional, cell-based; conditions: PA-1, 48 h; procedure, shortened: as §1

In order of falling IC50:
1. CC(=O)OC[C@H]1O[C@@H](OC(=O)NCC(=O)Nc2ccc(OC(=O)CCCc3ccc(N(CCCl)CCCl)cc3)cc2)[C@H](F)[C@@H](OC(C)=O)[C@@H]1OC(C)=O  9 µM
2. CC(=O)OC[C@H]1O[C@@H](OC(=O)Nc2ccc(OC(=O)CCCc3ccc(N(CCCl)CCCl)cc3)cc2)[C@H](F)[C@@H](OC(C)=O)[C@@H]1OC(C)=O  6 µM
3. CC(=O)OC[C@H]1O[C@@H](NC(=O)c2ccc(OC(=O)CCCc3ccc(N(CCCl)CCCl)cc3)cc2)[C@H](F)[C@@H](OC(C)=O)[C@@H]1OC(C)=O  4 µM
4. CC(=O)OC[C@H]1O[C@@H](Oc2ccc(NC(=O)CC(=O)NCCCc3ccc(N(CCCl)CCCl)cc3)cc2)[C@H](F)[C@@H](OC(C)=O)[C@@H]1OC(C)=O  2 µM
5. CC(=O)OC[C@H]1O[C@@H](NC(=O)CC(=O)NCCCc2ccc(N(CCCl)CCCl)cc2)[C@H](F)[C@@H](OC(C)=O)[C@@H]1OC(C)=O  0.4 µM

tested on: A549 (Homo sapiens); assay: Cytotoxicity against human A549 assessed as inhibition of cell growth up to 200 uM incubated for 48 hrs in absence of 50 uM chlorambucil by resazurin reduction test; conditions: not given

`CC(=O)OC[C@H]1OC(OC(C)=O)[C@H](F)[C@@H](OC(C)=O)[C@@H]1OC(C)=O` (stereo not given in full) was tested, and the “growth inhibition (GI)” value was “Active”.
`OC[C@H]1OC(O)[C@H](F)[C@@H](O)[C@@H]1O` (stereo not given in full) was tested, and the “growth inhibition (GI)” value was “Active”.

tested on: A549 (Homo sapiens); assay: Cytotoxicity against human A549 assessed as inhibition of cell growth up to 200 uM incubated for 48 hrs in presence of 50 uM chlorambucil by resazurin reduction test; conditions: not given

With `CC(=O)OC[C@H]1OC(OC(C)=O)[C@H](F)[C@@H](OC(C)=O)[C@@H]1OC(C)=O` (stereo not given in full) the “growth inhibition (GI)” value was “Active”.
In the case of `OC[C@H]1OC(O)[C@H](F)[C@@H](O)[C@@H]1O` (stereo not given in full), the “growth inhibition (GI)” value is reported as “Active”.
